In ChEMBL document CHEMBL4732137, “Insight on [1,3]thiazolo[4,5-e]isoindoles as tubulin polymerization inhibitors” (Eur J Med Chem, 2021):
Active and inactive are the calls of the source. The calls are words filed in the database; no cut-off is given here.

What was measured:
Tubulin (Homo sapiens) [1] = molecular target: T1, Tubulin (Homo sapiens) (UniProt P68371+Q9H4B7+P0DPH7+P68366+Q13509+Q71U36+P04350+Q3ZCM7+P07437+P68363+Q9BQE3+Q6PEY2+Q13885+Q9BVA1+Q9BUF5); assay: Inhibition of [3H]colchicine binding to tubulin (unknown origin) at 50 uM by DEAE-cellulose filter method relative to control; type: protein-complex assay
[2] = Antiproliferative activity against human Panel NCI-56 (56 carcinoma cell lines) measured after 48 hrs by SRB assay; type: functional
Outline: (§1)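 Full NCI human tumor cell line panel; selected compounds tested at five doses, 10^-4 to 10^-8 M, with growth inhibition summarised as the mean graph mid-point (MG_MID) across the panel.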

Tubulin (Homo sapiens) [3] = molecular target: T1, Tubulin (Homo sapiens); assay: Inhibition of [3H]colchicine binding to tubulin (unknown origin) at 5 uM by DEAE-cellulose filter method relative to control; type: protein-complex assay
[4] = Inhibition of bovine brain tubulin assembly by turbidimetry based spectrophotometric method; parameters: species or system Bos taurus
[5] = Antiproliferative activity against human Panel NCI-55 (55 carcinoma cell lines) measured after 48 hrs by SRB assay; type: functional; outline: as §1
HeLa [6] = assay: Induction of apoptosis in human HeLa cells assessed as increase in caspase-9 activation at 10 uM measured after 24 hrs by Western blot analysis; type: functional, cell-based
Outline: (§2)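 After 24 h exposure of HeLa cells to 1 or 10 µM, lysates were blotted for cleaved caspase-9 and PARP; primary antibodies 2 h at room temperature, peroxidase secondary 1 h, ECL detection, vinculin reprobe for equal loading.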

HeLa [7] = assay: Induction of apoptosis in human HeLa cells assessed as increase in annexin-V positive cells at 10 uM measured after 24 hrs by Annexin V-FITC/propidium iodide staining based flow cytometry; type: functional, cell-based
Outline: (§3)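 HeLa cells incubated 24 or 48 h at the stated concentrations, double stained with annexin V-FITC and PI, and surface phosphatidylserine measured by flow cytometry to separate live, early apoptotic, late apoptotic and necrotic cells; mean ± SEM of three independent experiments; p vs control.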

HeLa [8] = assay: Induction of apoptosis in human HeLa cells assessed as increase in necrotic cells at 10 uM measured after 48 hrs by Annexin V-FITC/propidium iodide staining based flow cytometry; type: functional, cell-based; outline: as §3
HeLa [9] = assay: Cell cycle arrest in human HeLa cells assessed as accumulation at G2/M phase at 10 uM measured after 24 hrs by propidium iodide staining based flow cytometry relative to control; type: functional
Outline: (§4)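 HeLa cells exposed 24 h at 0.1, 1 and 10 µM; fixed, labelled with propidium iodide and analysed by flow cytometry for the fraction in each cycle phase; mean ± SEM of three experiments.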

HeLa [10] = assay: Induction of apoptosis in human HeLa cells assessed as increase in PARP cleavage at 10 uM measured after 24 hrs by Western blot analysis; type: functional, cell-based; outline: as §2
HeLa [11] = assay: Induction of mitochondrial potential loss in human HeLa cells measured after 24 to 48 hrs by JC1 staining based flow cytometry; type: functional, cell-based; conditions: dose 1-10 µM, time 24-48 hrs
Outline: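 Mitochondrial membrane potential in HeLa cells after 24 or 48 h at 1 and 10 µM; JC-1 staining, excitation 490 nm, monomer emission at 530 nm versus aggregate at 590 nm […], read by flow cytometry; mean ± SEM, three independent experiments.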

HeLa [12] = assay: Cell cycle arrest in human HeLa cells assessed as reduction in accumulation at G1 phase at 0.1 to 10 uM measured after 24 hrs by propidium iodide staining based flow cytometry; type: functional; conditions: dose 0.1-10 µM; outline: as §4
[13] = Antiproliferative activity against human Panel NCI-57 (57 carcinoma cell lines) measured after 48 hrs by SRB assay; type: functional; outline: as §1
HeLa [14] = assay: Cell cycle arrest in human HeLa cells assessed as increase in cyclin B1 expression at 10 uM measured after 24 hrs by Western blot analysis; type: functional, cell-based
Outline: (§5)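 HeLa cells treated 24 h at 1 or 10 µM, washed in cold PBS, lysed on ice 30 min, protein quantified by BCA; western blot for cdc25c, p-cdc2 Y15 and cyclin B1, membranes stripped and reprobed for vinculin as loading control.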

HeLa [15] = assay: Cell cycle arrest in human HeLa cells assessed as reduction in accumulation at S phase at 0.1 to 10 uM measured after 24 hrs by propidium iodide staining based flow cytometry; type: functional; conditions: dose 0.1-10 µM; outline: as §4
HeLa [16] = assay: Induction of apoptosis in human HeLa cells at 10 uM measured after 48 hrs by Annexin V-FITC/propidium iodide staining based flow cytometry; type: functional, cell-based; outline: as §3
HeLa [17] = assay: Cell cycle arrest in human HeLa cells assessed as increase in accumulation at G2/M phase measured after 24 hrs by propidium iodide staining based flow cytometry; type: functional; conditions: dose 0.1-10 µM; outline: as §4
HeLa [18] = assay: Cell cycle arrest in human HeLa cells assessed as reduction in total cdc25c expression at 10 uM measured after 24 hrs by Western blot analysis; type: functional, cell-based; outline: as §5
HeLa [19] = assay: Cell cycle arrest in human HeLa cells assessed as reduction in phosphorylated cdc2 expression at 10 uM measured after 24 hrs by Western blot analysis; type: functional, cell-based; outline: as §5

inhibition (Tubulin (Homo sapiens) [1])	IC50 [4]	Compound	GI50 [2]	Activity (HeLa [6])	Activity (HeLa [7])	Activity (HeLa [8])	Activity (HeLa [9])	Activity (HeLa [10])	Activity (HeLa [11])	Activity (HeLa [12])	GI50 [13]	Activity (HeLa [14])	Activity (HeLa [15])	Activity (HeLa [16])	also measured
60%	7800 nM	COc1ccc(Cn2c(Br)c3c(c2Br)-c2nc(N)sc2CC3)cc1	410 nM	–	–	–	–	–	–	–	–	–	–	–	inhibition (Tubulin (Homo sapiens) [3]): 11%
–	> 20000 nM	O=C(Nc1nc2c(s1)CCc1c-2c(Br)n(Cc2ccccc2)c1Br)c1ccccc1	1200 nM	–	–	–	–	–	–	–	–	–	–	–	–
41%	12000 nM	COc1ccc(Cn2c(Br)c3c(c2-c2cc(OC)c(OC)c(OC)c2)CCc2sc(NC(C)=O)nc2-3)cc1	–	–	–	–	–	–	–	–	–	–	–	–	GI50 [5]: 610 nM
22%	> 20000 nM	COc1ccc(Cn2c(Br)c3c(c2-c2cc(OC)c(OC)c(OC)c2)CCc2sc(N)nc2-3)cc1	–	Active	Active	Active	>70%	Active	Dose-dependent effect	Active	210 nM	Active	Active	Active	–
–	> 20000 nM	COc1cc(-c2c3c(cn2S(=O)(=O)c2ccccc2)-c2nc(N)sc2CC3)cc(OC)c1OC	–	Active	Active	Active	>70%	Active	Dose-dependent effect	Active	220 nM	Active	Active	Active	Activity (HeLa [17]): Dose-dependent effect; Activity (HeLa [18]): Active; Activity (HeLa [19]): Active
–	> 20000 nM	Nc1nc2c(s1)CCc1c-2c(Br)n(Cc2ccccc2)c1Br	530 nM	–	–	–	–	–	–	–	–	–	–	–	–
